Laboratory results reported in ChEMBL document CHEMBL3792332, “Novel chromone and xanthone derivatives: Synthesis and ROS/RNS scavenging activities” (Eur J Med Chem, 2016).

What was measured:
Format in all cases: physicochemical
[1] = Antioxidant activity assessed as inhibition of superoxide induced reduction of NBT measured for 2 mins by UV-visible spectrophotometric method; conditions: for inhibition (INH): 2 min
How it was run: (§1)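 Superoxide produced by the NADH/PMS/O2 system at room temperature. NBT reduction followed at 560 nm over 2 min. Compounds in DMSO at final 25–200 μM. IC50 from % inhibition vs concentration curves, at least four independent experiments in triplicate. The single-concentration line is % inhibition at the top concentration.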

[2] = Antioxidant activity assessed as inhibition of H2O2 induced lucigenin oxidation at 37 degC
How it was run: (§2)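 H2O2 scavenging by chemiluminescence: H2O2-induced lucigenin oxidation, signal recorded immediately after the plate enters the reader. Compounds in DMSO at final 31.25–1000 μM, 37 °C. IC50 from % inhibition vs concentration curves (5–7 concentrations in triplicate, at least four independent experiments). Single-concentration line gives % effect at the top concentration. Quercetin as positive control.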

[3] = Antioxidant activity assessed as inhibition of HOCl-induced oxidation of DHR to rhodamine 123 at 37 degC by fluorimetric method
How it was run: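 HOCl made daily by adjusting 1% NaOCl to pH 6.2 with 10% H2SO4. HOCl-induced DHR oxidation to rhodamine 123 read immediately at ex 480/em 528 nm, 37 °C. Compounds in ethanol, final 6.25–400 μM. IC50 from inhibition curves, 5–7 concentrations in triplicate, ≥4 independent experiments.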

[4] = Antioxidant activity assessed as inhibition of singlet oxygen induced oxidation of non-fluorescent DHR to fluorescent rhodamine 123 at 37 degC measured after 30 mins by fluorimetric method; conditions: for inhibition (INH): 0.5 h
How it was run: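 Singlet oxygen generated by thermal decomposition of NDPO2 at 37 °C. DHR oxidation to rhodamine 123 read fluorimetrically after 30 min incubation. Compounds in DMSO, final 0.3125–20 μM for chromones and 0.625–80 μM for xanthones. IC50 from % inhibition curves, 5–7 concentrations in triplicate, ≥4 independent experiments.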

[5] = Antioxidant activity assessed as inhibition of NO-induced oxidation of non-fluorescent DAF-2 to the fluorescent triazolofluorescein after 30 mins by fluorimetric method; conditions: for inhibition (INH): 0.5 h
How it was run: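 •NO released from NOC-5; oxidation of DAF-2 to DAF-2T read fluorimetrically (ex 485/em 528 nm) after 30 min at 37 °C. Compounds in DMSO at final 0.25–8 μM. IC50 derived from % inhibition vs concentration curves, 5–7 concentrations in triplicate, at least four independent experiments.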

[6] = Antioxidant activity assessed as inhibition of peroxynitrite induced oxidation of the non-fluorescent dihydrorhodamine 123 to the fluorescent rhodamine 123 after 2 mins by fluorimetric method; conditions: for inhibition (INH): 2 min
How it was run: (§3)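 Peroxynitrite (synthesized in-house) oxidizes DHR to rhodamine 123; fluorescence read after 2 min at 37 °C. Compounds in DMSO at final 0.156–5 μM. A parallel set was run with 25 mM NaHCO3 to mimic physiological CO2. IC50 from inhibition curves, 5–7 concentrations in triplicate, ≥4 independent experiments.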

[7] = Antioxidant activity assessed as inhibition of peroxynitrite induced oxidation of the non-fluorescent dihydrorhodamine 123 to the fluorescent rhodamine-123 in presence of NaHCO3 after 2 mins by fluorimetric method; how it was run: as §3
[8] = Antioxidant activity assessed as inhibition of H2O2 induced lucigenin oxidation at 1000 uM at 37 degC; how it was run: as §2
[9] = Antioxidant activity assessed as inhibition of superoxide induced reduction of NBT measured for 2 mins at 200 uM by UV-visible spectrophotometric method; how it was run: as §1

Compound	IC50 [1]	IC50 [2] [µM]	inhibition (INH) [2]	IC50 [3] [µM]	inhibition (INH) [3]	IC50 [4] [µM]	inhibition (INH) [4]	IC50 [5] [µM]	inhibition (INH) [5]	IC50 [6] [µM]	inhibition (INH) [6]	IC50 [7] [µM]	inhibition (INH) [1]	IC50 ([1]; read-out: IC50) [µM]	inhibition (INH) [8] [%]	inhibition (INH) [9] [%]
O=c1cc(/C=C/C=C/c2ccc(O)c(O)c2)oc2cccc(O)c12	ND(Insoluble)	125	Dose-dependent effect	94	Dose-dependent effect	1.1	Dose-dependent effect	1.23	Dose-dependent effect	0.34	Dose-dependent effect	0.4	–	–	–	–
O=c1cc(/C=C/C=C/c2ccc(O)c(O)c2)oc2ccccc12	ND(Insoluble)	143	Dose-dependent effect	32	Dose-dependent effect	1.3	Dose-dependent effect	0.82	Dose-dependent effect	0.33	Dose-dependent effect	0.34	–	–	–	–
O=c1c2c(O)cccc2oc2cccc(-c3ccc(O)c(O)c3)c12	–	658	Dose-dependent effect	96	Dose-dependent effect	10	Dose-dependent effect	1.5	Dose-dependent effect	0.57	Dose-dependent effect	0.56	Dose-dependent effect	80	–	–
O=c1c2ccccc2oc2cccc(-c3ccc(O)c(O)c3)c12	–	–	–	158	Dose-dependent effect	4.4	Dose-dependent effect	1.99	Dose-dependent effect	0.51	Dose-dependent effect	0.35	Dose-dependent effect	55	12	–
O=c1cc(/C=C/C=C/c2ccc(O)c(O)c2)oc2cc(O)ccc12	–	121	Dose-dependent effect	17	Dose-dependent effect	1.6	Dose-dependent effect	1.42	Dose-dependent effect	0.29	Dose-dependent effect	0.3	–	–	–	36
O=c1c2ccc(O)cc2oc2cccc(-c3ccc(O)c(O)c3)c12	–	518	Dose-dependent effect	31	Dose-dependent effect	7.3	Dose-dependent effect	1.08	Dose-dependent effect	0.39	Dose-dependent effect	0.66	Dose-dependent effect	61	–	–
O=c1c(O)c(-c2ccc(O)c(O)c2)oc2cc(O)cc(O)c12 [QUERCETIN]	–	1340	–	2.4	–	1.5	–	0.77	–	0.45	–	0.68	–	60	–	–
